Laboratory results taken from ChEMBL document CHEMBL5329219, “α-Aminophosphonate inhibitors of metallo-β-lactamases NDM-1 and VIM-2” (RSC Med Chem, 2023).
Active and inactive are the calls of the source. The rule behind the calls is not given here.

Key:
[1] = tested on: HepG2; experiment: Cytotoxicity against human HepG2 cells incubated for 24 hrs by resorufin based fluorescence assay; assay type: toxicity, cell-based; conditions: hepg2, 24 h
In short: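 HepG2 cells grown in DMEM with 10% FBS and 1% penicillin–streptomycin at 37 °C, 5% CO2, seeded for exponential growth. Two-fold serial dilutions of compound added at 0.3% v/v final DMSO for 24 h. PrestoBlue viability read as resorufin fluorescence (544/590 nm). Controls were untreated, DMSO-only and 1% SDS. EC50 from three independent experiments.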

[2] = biological target: Metallo-beta-lactamase type 2 (Bacteria) (UniProt C7C422); experiment: (§1) Inhibition of bacterial metallo-beta-lactamase NDM-1 preincubated for 5 mins followed by imipenem addition by spectrophotometer analysis
Metallo-beta-lactamase type 2 (Bacteria), sequence (C7C422 whole entry): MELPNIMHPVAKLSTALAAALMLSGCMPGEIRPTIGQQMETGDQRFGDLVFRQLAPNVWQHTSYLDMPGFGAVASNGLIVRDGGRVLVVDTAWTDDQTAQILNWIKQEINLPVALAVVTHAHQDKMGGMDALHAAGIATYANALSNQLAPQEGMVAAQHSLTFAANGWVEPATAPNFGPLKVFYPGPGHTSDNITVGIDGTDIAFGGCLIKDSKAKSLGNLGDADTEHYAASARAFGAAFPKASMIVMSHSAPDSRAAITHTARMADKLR
In short: (§2)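 Purified NDM-1 (10 nM) in 50 mM HEPES pH 7.2 with 100 μM ZnCl2, 2.5% DMSO and 400 μg ml−1 BSA, preincubated with inhibitor (twelve concentrations, 0–800 μM) at 25 °C for 5 min. Reaction started with 100 μM imipenem and absorbance read at 300 nm. Triplicates; IC50 from initial velocities by log[inhibitor] vs. response fit.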

[3] = biological target: Metallo-beta-lactamase type 2 (Bacteria, UniProt C7C422); experiment: as §1; in short: as §2
Metallo-beta-lactamase type 2, sequence (C7C422 whole entry): as above

[4] = tested on: Bacteria; experiment: Inhibition of bacterial metallo-beta-lactamase VIM-2 preincubated for 5 mins followed by nitrocefin addition by spectrophotometer analysis
In short: as §2, with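 “VIM-2 (0.1” for “NDM-1 (10”, “nitrocefin” for “imipenem”, “482” for “300”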

## Cl.O=C(NC(C1CCCCN1)P(=O)(O)O)c1scc2c1CCCC2 (stereo in doubt; form 1)
[1]
  Activity: Non-Toxic

## O=C(NC(C1CCCCN1)P(=O)(O)O)c1csc2ccccc12 (stereo in doubt; form 2)
[2]
  inhibition: inactive

## Cl.O=C(NC(C1CCCCN1)P(=O)(O)O)c1csc2c1CCCC2 (stereo not drawn)
[2]
  inhibition: inactive
[3]
  IC50: 76 µM
[1]
  Activity: Non-Toxic

## Cc1[nH]c(=S)sc1CC(=O)NC(C1CCCCN1)P(=O)(O)O (stereo in doubt; form 1)
[2]
  inhibition: inactive

## Cl.O=C(Cc1ccsc1)NC(C1CCCCN1)P(=O)(O)O (stereo not drawn)
[4]
  inhibition: inactive
[1]
  Activity: Non-Toxic

## Cl.O=C(NC(C1CCCCN1)P(=O)(O)O)c1cc2c(s1)CCCC2 (stereo in doubt; form 1)
[1]
  Activity: Non-Toxic

## O=C(NC(C1CCCCN1)P(=O)(O)O)c1cc2c(s1)CCCC2 (stereo in doubt; form 1)
[2]
  inhibition: inactive

## Cl.O=C(Cc1cccs1)NC(C1CCCCN1)P(=O)(O)O (stereo not drawn)
[4]
  inhibition: inactive
[1]
  Activity: Non-Toxic

## Cl.O=C(Cc1csc2ccccc12)NC(C1CCCCN1)P(=O)(O)O (stereo not drawn)
[4]
  inhibition: inactive
[1]
  Activity: Non-Toxic

## O=C(NC(C1CCCCN1)P(=O)(O)O)c1cc2c(s1)CCCC2 (stereo in doubt; form 2)
[2]
  inhibition: inactive

## Cl.O=C(NC(C1CCCCN1)P(=O)(O)O)c1ccsc1 (stereo not drawn)
[1]
  Activity: Non-Toxic

## O=C(NC(C1CCCCN1)P(=O)(O)O)c1scc2c1CCCC2 (stereo in doubt; form 1)
[2]
  inhibition: inactive

## Cl.O=C(NC(C1CCCCN1)P(=O)(O)O)c1cccs1 (stereo not drawn)
[1]
  Activity: Non-Toxic

## Cl.O=C(Cc1cc2ccccc2s1)NC(C1CCCCN1)P(=O)(O)O (stereo not drawn)
[2]
  inhibition: inactive
[3]
  IC50: 22.4 µM
[1]
  Activity: Non-Toxic

## Cc1[nH]c(=S)sc1CC(=O)NC(C1CCCCN1)P(=O)(O)O (stereo in doubt; form 2)
[2]
  inhibition: inactive
[4]
  inhibition: inactive

## Cl.O=C(NC(C1CCCCN1)P(=O)(O)O)c1csc2ccccc12 (stereo in doubt; form 1)
[1]
  Activity: Non-Toxic

## Cc1[nH]c(=S)sc1CC(=O)NC(C1CCCCN1)P(=O)(O)O.Cl (stereo in doubt; form 1)
[1]
  Activity: Non-Toxic

## O=C(NC(C1CCCCN1)P(=O)(O)O)c1scc2c1CCCC2 (stereo in doubt; form 2)
[2]
  inhibition: inactive

## Cl.O=C(NC(C1CCCCN1)P(=O)(O)O)c1cc2ccccc2s1 (stereo not drawn)
[1]
  Activity: Non-Toxic

## O=C(NC(C1CCCCN1)P(=O)(O)O)c1csc2ccccc12 (stereo in doubt; form 1)
[2]
  inhibition: inactive
